In the library only some 4% were active in any assay of this set; here they are far more common.
FN deposit inh: fibronectin deposition inhibition. AH1F fibroblasts, Alexa488-fibronectin deposition fluorescence, overnight. inhibition, % at 12.6 µM. actives 0.086% (n = 350,000). AID 743247;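 active = mean inhibition across replicates of 30% or more, regardless of how many single replicates reach that level; inconclusive = mean under 30% yet at least half of replicates reach 30%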;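 note: positive control wells lacked labelled fibronectin entirely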
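Material: AH1F fibroblasts assembling fluorescent fibronectin matrix; amount: 10000 AH1F cells/well; medium: DMEM, 2% serum; reagent: Alexa488-fibronectin, 24 nM final in well; dosing: single compound dose, delivered by pin transfer; incubation: 1 h adhesion, overnight exposure; detection: fluorescence after three HBSS washes, excitation 485 nm, emission 525 nm; measure: fibronectin deposition inhibition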
rRNA inh HTS: inhibitors of bacterial rRNA selective over humanized ribosomes. E. coli WT GFP vs humanized-ribosome RFP mutants, fluorescence, 24 h; active compounds read low; DMSO median 0, no signal -100. GFP signal change (wild-type ribosome), % (no concentration beside the values). actives 1.6% (n = 350,000);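 active = significant combined selectivity score with lowered wild-type GFP, culture density cut under 30%, mutant RFP and density less affected; inactive = any of these conditions unmet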
SIRT5 block: sirtuin-5 (human) deacylase inhibition; Q9NXA8; Purified SirT5, succinyl-peptide AMC, trypsin-coupled fluorescence; inhibition, % at 15 µM; actives 1.1% (n = 330,000); AID 652115; in the data active = inhibition above about 15%; inconclusive = no clear call, values can overlap the other calls
C2C12 statin: suppressors of simvastatin-induced myotoxicity in C2C12 myotubes; ATP luminescence, 48 h; scaled: DMSO 0, geranylgeraniol control 100; actives 0.78% (n = 330,000); rescue of ATP level, % at 7.49 µM; AID 602340;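 active = mean ATP rescue above about 67%, or every replicate alone reaching that limit, limit read from the data, passing the limit was not always enough; inconclusive = no clear call, values can overlap the other calls; inactive = mean under the limit and some replicate under it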;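 note: myotubes were challenged with 10 µM simvastatin during compound exposure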
FGF22 binding: shifts melting point of recombinant human FGF22; Q9HCT0; recombinant FGF22 thermal shift, SYPRO orange fluorescence; percent of sucrose octasulfate shift, DMSO zero; activity (Tm shift, normalised), % at 9.99 µM; actives 1.5% (n = 340,000); AID 651658;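 active = mean Tm shift, scaled 0 neutral to 100 positive control, at about 1.3% or above, every replicate too, limit read from the data; inconclusive = no clear call, values can overlap the other calls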
E-sel inducer: E-selectin induction on HUVECs | activation, % at 7.58 µM | AID 686992 | HUVEC E-selectin immunofluorescence imaging; normalized: neutral wells 0, TNF-alpha wells 100 | actives 0.37% (n = 260,000) | P16581;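 active = mean E-selectin-positive cell signal at least 10% of the positive control, reached in at least 60% of replicates, without over 20% cell loss; inconclusive = no rule given, readout overlaps actives, possibly toxicity-flagged; inactive = the rest, including those meeting only one limit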
Target sequence (P16581 whole entry, looked up): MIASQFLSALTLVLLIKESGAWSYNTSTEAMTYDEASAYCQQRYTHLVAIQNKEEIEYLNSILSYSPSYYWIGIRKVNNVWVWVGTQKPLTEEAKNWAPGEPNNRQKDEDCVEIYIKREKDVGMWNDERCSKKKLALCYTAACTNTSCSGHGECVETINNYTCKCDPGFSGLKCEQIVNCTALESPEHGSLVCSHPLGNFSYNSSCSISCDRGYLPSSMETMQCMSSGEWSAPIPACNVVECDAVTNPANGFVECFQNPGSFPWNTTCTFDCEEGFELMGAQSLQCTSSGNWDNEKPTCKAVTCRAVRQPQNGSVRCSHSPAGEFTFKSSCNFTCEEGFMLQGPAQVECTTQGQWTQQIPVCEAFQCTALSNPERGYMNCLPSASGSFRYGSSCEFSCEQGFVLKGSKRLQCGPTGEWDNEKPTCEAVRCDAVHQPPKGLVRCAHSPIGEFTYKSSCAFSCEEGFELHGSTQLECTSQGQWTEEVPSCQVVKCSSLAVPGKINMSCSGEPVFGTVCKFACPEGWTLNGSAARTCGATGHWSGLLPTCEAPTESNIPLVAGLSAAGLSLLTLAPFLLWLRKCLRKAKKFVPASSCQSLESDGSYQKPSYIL
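System: HUVEC / Compound: single concentration / Signal: immunofluorescence imaging / Read-out: percent E-selectin-positive cells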
AID977621: growth inhibition of wild-type GFP E. coli, dose response, H69 mutant RFP, cherry-pick; shares compounds with rRNA inh HTS; E. coli wild-type GFP strain growth, fluorescence, 24 h; activity change, negative = inhibition at 50 µM; 1,900 tested, under 10 active; AID 977621;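 active = Wild-type ribosome reporter drop at least double the humanized mutant ribosome reporter drop, growth loss under a set limit; inconclusive = no clear call, values can overlap the other calls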;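 note: wild-type GFP and H69 mutant RFP strains grown together 50/50 in each well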
AID977628: growth of wild-type and h24-humanized E. coli strains – h24 mutant RFP vs wild-type GFP, cherry-pick, dose response; shares compounds with rRNA inh HTS; E. coli WT GFP strain growth, fluorescence, 24 h; activity change, negative = inhibition at 50 µM; 1,900 tested, under 10 active;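 active = compound lowering the normal-ribosome reporter at least twice as much as the humanized-ribosome reporter, growth loss under a set limit; inconclusive = no clear call, values can overlap the other calls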;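 note: wild-type GFP and h24 humanized RFP strains co-cultured 1 to 1 per well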
The depositor's hits bear a star; ? = inconclusive; · = not tested or not shown; ! = a repeat was not active.

SMILES	FN deposit inh	rRNA inh HTS	SIRT5 block	C2C12 statin	FGF22 binding	E-sel inducer	AID977621	AID977628
Cc1ccc(C(=O)c2ccccc2C(=O)OCC(=O)NC(C)(C)C)cc1	-7	-20*	3	-16	0	5	-22	·
C[C@@H]1CCCCO[C@H](CN(C)C(=O)CCCN(C)C)[C@H](C)CN([C@@H](C)CO)C(=O)c2cc(NC(=O)Nc3ccccc3)ccc2O1	0	-3	-7	·	-1	0	·	·
CCN(CC)CCNC(=O)c1ccc(Sc2ccc(C)cc2)c(NC(C)=O)c1	·	4	-1	·	0	·	·	·
CCOC(=O)c1c(C)c(C(=O)NCCOC)c(C)n1CC	·	7	-1	1	0	·	·	·
Cn1cc(CN2CCCC(C(=O)c3cccs3)C2)c(-c2cccc(Cl)c2)n1 (stereo not given)	·	-25*	4	5	0	·	-1.8	-2.9
C[C@@H]1CN([C@H](C)CO)C(=O)c2cc(/C=C/c3ccccc3)cnc2O[C@@H]1CN(C)S(C)(=O)=O	0	-1	-16	-11	0	-1	·	·
Cc1ccc(-n2nnnc2CNC(=O)c2ccc([N+](=O)[O-])o2)cc1C	-5	-20*	2	80*	0	0	?	0.065
COc1cccc(OC)c1CNC(=O)CCSCc1ccccc1F	-6	-35*	-2	·	0	0	3.2	-7.1
c1ccc(CNc2ncnc3sccc23)cc1	-5	-21*	-2	9	0	0	·	?
CCc1cccc(CC)c1NC(=O)Cn1c(-c2ccc(F)cc2)noc1=O	0	-17*	-6	·	0	4	-8.7	5.4
CC(=O)OC(COc1cccc(C)c1)Cn1cnc2ccccc21 (stereo not given)	-5	-37*	-3	·	0	10	-14	?
C[C@@H]1CCCCO[C@H](CN(C)Cc2ccncc2)[C@H](C)CN([C@H](C)CO)C(=O)c2cc(NS(=O)(=O)c3cn(C)cn3)ccc2O1	·	3	0	·	0	3	·	·
Cc1ccc2nc(SCC(=O)c3ccc4c(c3)NC(=O)CO4)[nH]c2c1	-3	-21*	-1	·	0	-1	-7.2	?
COc1ccc(OCCC(=O)OCC(=O)NCCC2=CCCCC2)cc1	-6	-24*	3	·	41	0	-13	-9.7
COc1ccc2ccccc2c1C1CC(=O)N2CN(Cc3ccco3)CSC2=C1C#N (stereo not given)	0	6	1	6	0	·	·	·
CN(C)c1ccc(-c2nnn(Cc3ccccc3Br)n2)cc1	·	-19*	2	10	0	·	?	·
Cc1noc(C)c1S(=O)(=O)N(Cc1ccccc1)C(C)C	-1	-19*	-5	·	0	1	2.4	-6.8
CO[C@@H]1CN(C)C(=O)c2cc(NC(=O)c3ccccc3)ccc2OC[C@@H](C)NC[C@H]1C	-19	1	2	4	0	0	·	·
CC=Cc1ccc2n(c1=O)C[C@H]1[C@H](CO)[C@@H](C(=O)NCCC)[C@@H]2N1C(=O)C1CC1 (mixture of isomers)	·	3	-6	2	0	0	·	·
O=C(c1cccs1)N1CCN(C2CCCCC2)CC1	-9	·	·	1	·	·	·	·
O=C(N/N=C/c1ccc(O)cc1)c1cccc(C(F)(F)F)c1	-6	·	·	·	·	·	·	·
COc1ccc(NC(=O)N(C)C[C@H]2Oc3ncc(C#CCC(C)C)cc3C(=O)N([C@@H](C)CO)C[C@@H]2C)cc1	-5	-1	7	32	0	0	·	·
COCC(=O)N1C[C@@H](C)[C@H](OC)CN(C)C(=O)c2ccc(NC(=O)c3cc(C)on3)cc2OC[C@@H]1C	-5	2	3	-15	0	0	·	·
CCCNc1ccc(C(=O)OCC)cc1[N+](=O)[O-]	-5	-31*	-1	-1	0	4	-6.2	-12
CO[C@@H]1CN(C)C(=O)c2ccc(NS(=O)(=O)c3ccccc3)cc2OC[C@@H](C)N(Cc2cccnc2)C[C@@H]1C	-3	0	-2	5	0	0	·	·
SMILES	FN deposit inh	rRNA inh HTS	SIRT5 block	C2C12 statin	FGF22 binding	E-sel inducer	AID977621	AID977628
CCCNC(=O)C[C@H]1CC[C@@H]2[C@@H](COc3ccc(NC(=O)c4cccs4)cc3C(=O)N2C)O1	-14	-5	-1	15	0	0	·	·
O=C(CC1C(=O)N(c2ccc(Cl)cc2)C(=S)N1CCc1ccncc1)Nc1ccc(F)cc1 (stereo not given)	·	-21*	-1	-32	2.3*	·	-6.7	·
CSc1ccccc1OCc1cc(C(=O)N(C)Cc2nonc2C)no1	1	-30*	-1	-4	0	·	-14	-12
COc1ccc(NC(=O)Nc2ccc3c(c2)[C@H]2C[C@@H](CC(=O)NC4CCCCC4)O[C@@H](CO)[C@H]2O3)cc1	-35	2	-3	-2	0	2	·	·
O=C(Nc1ccc2nc(-c3cccnc3)[nH]c2c1)c1ccco1	-4	-31*	1	-44	0	0	-13	·
Cc1ccc(C)c(-c2[nH]ncc2CN2CCCC(CO)(Cc3ccccc3C)C2)c1 (stereo not given)	-13	-30*	-2	·	0	-1	-8.9	·
CCCNC(=O)C[C@H]1C[C@H]2c3cc(NC(=O)CC4CC4)ccc3O[C@H]2[C@@H](CO)O1	5	1	0	-9	0	0	·	·
O=C(C[C@H]1CC[C@@H]2[C@H](COC[C@@H](O)CN2Cc2ccc(Oc3ccccc3)cc2)O1)Nc1nccs1	-1	-45	3	56	0	0	·	·
O=C1CCCN1CCCNc1ncnc2c1[nH]c1ccc(Cl)cc12	·	-23*	-3	-11	·	·	-22	·
COc1ccccc1Cc1c(-c2ccc(F)cc2)nc2ccc(Br)cn12	0	-24*	·	-25	0	0	-13	-12
CC(OC(=O)CCc1c[nH]c2ccccc12)C(=O)c1ccccc1 (stereo not given)	2	-25*	3	·	0	7	·	?
CC1CCCCN1CC(O)COCCC12CC3CC(CC(C3)C1)C2 (stereo not given)	-12	-29*	4	-25	0	0	-23	·
CC(/C=C/c1ccco1)=N/NC(=O)c1ccc(C)nc1	-2	3	·	-9	0	0	·	·

Screening results from PubChem BioAssay.
